According to ChEMBL document CHEMBL1135816, “6-Aryl-1,4-dihydro-benzo[d][1,3]oxazin- 2-ones: a novel class of potent, selective, and orally active nonsteroidal progesterone receptor antagonists” (J Med Chem, 2002):

How the values were obtained:
Androgen receptor = target: T1, Androgen receptor (Homo sapiens, UniProt P10275); assay: Antagonist activity against the Androgen Receptor (AR)
T1 sequence (P10275 whole entry): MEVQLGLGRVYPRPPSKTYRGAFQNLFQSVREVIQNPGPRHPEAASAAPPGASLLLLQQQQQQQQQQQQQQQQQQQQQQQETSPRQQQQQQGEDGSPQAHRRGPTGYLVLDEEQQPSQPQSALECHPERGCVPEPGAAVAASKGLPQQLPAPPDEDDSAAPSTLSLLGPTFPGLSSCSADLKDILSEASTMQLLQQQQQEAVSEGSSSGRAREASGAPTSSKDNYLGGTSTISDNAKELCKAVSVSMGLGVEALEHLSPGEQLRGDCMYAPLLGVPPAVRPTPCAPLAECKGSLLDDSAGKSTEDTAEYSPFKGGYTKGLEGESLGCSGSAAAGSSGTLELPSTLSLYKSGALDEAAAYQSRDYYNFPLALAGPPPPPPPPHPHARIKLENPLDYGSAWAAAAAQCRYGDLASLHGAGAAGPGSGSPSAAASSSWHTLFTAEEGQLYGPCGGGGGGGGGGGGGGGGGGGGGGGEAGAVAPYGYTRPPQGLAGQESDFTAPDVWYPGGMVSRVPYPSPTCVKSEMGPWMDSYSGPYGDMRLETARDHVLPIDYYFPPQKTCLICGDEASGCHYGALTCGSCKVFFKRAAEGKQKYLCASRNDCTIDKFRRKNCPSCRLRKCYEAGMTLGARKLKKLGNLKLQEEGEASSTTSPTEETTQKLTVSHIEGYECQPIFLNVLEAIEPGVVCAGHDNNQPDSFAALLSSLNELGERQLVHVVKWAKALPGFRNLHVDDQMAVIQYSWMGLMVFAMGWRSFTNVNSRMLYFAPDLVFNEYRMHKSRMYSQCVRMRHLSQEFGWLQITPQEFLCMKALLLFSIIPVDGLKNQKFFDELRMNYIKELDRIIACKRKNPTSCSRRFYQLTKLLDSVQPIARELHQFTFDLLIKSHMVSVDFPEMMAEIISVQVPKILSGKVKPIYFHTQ

[1] = target: T2, Mineralocorticoid receptor (Homo sapiens, UniProt P08235); assay: Antagonist activity against the Mineralocorticoid Receptor (MR); type: functional
T2 sequence (P08235 whole entry): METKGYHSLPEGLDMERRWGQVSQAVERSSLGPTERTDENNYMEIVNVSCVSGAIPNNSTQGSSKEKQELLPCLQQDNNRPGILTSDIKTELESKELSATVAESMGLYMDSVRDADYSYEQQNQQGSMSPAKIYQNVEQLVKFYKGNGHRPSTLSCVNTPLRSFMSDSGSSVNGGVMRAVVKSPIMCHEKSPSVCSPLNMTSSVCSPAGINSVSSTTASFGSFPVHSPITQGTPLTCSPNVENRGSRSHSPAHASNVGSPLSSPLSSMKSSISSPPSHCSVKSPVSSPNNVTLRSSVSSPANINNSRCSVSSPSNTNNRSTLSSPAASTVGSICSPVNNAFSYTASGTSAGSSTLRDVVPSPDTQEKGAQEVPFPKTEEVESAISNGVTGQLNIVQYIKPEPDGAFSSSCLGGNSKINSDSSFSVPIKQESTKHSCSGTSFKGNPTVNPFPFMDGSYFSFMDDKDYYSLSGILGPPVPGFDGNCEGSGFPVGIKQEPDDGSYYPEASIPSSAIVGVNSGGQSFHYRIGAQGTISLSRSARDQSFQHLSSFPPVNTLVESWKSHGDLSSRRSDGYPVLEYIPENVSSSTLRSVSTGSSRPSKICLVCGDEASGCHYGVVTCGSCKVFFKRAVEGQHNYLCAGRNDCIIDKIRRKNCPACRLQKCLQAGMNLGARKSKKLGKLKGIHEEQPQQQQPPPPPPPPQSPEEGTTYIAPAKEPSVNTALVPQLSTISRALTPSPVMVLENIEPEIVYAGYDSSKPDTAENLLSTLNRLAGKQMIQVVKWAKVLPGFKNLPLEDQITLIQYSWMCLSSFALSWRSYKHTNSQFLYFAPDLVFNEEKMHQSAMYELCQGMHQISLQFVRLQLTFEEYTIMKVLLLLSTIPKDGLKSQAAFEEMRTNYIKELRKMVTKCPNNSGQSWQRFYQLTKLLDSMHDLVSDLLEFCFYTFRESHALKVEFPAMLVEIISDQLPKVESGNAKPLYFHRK

Progesterone receptor = target: T3, Progesterone receptor (Homo sapiens, UniProt P06401); assay: Antagonist activity against progesterone receptor (PR) in an assay using PRE-luciferase plasmid co-transfected CV-1 cells; type: functional, cell-based
T3 sequence (P06401 whole entry): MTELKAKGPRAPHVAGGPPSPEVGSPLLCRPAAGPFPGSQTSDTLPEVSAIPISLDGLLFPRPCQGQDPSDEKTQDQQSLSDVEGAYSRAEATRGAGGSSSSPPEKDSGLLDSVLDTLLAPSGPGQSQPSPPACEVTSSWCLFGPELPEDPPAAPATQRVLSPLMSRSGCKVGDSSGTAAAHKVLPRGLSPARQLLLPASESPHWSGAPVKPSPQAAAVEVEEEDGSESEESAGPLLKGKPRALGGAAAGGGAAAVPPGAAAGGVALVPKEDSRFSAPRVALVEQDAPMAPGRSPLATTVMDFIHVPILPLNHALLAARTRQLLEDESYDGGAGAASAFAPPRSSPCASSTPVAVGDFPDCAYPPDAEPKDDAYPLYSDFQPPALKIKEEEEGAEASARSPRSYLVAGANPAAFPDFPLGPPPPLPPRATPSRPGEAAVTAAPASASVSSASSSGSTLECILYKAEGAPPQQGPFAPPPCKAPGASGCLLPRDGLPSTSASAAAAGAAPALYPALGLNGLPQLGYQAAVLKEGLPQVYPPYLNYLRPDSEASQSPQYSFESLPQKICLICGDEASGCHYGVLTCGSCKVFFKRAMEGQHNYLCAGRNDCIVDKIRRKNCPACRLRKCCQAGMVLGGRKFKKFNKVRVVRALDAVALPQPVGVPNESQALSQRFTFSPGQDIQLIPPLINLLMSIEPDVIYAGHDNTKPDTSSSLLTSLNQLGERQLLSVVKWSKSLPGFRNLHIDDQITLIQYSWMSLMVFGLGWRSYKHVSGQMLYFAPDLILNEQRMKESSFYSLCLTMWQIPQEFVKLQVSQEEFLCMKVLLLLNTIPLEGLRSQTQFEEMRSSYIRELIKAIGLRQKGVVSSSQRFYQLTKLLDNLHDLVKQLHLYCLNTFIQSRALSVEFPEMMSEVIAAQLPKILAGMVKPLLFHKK
Procedure, shortened: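 CV-1 cells cotransfected with hPR and PRE-luciferase plasmids, luciferase read-out; IC50 averaged from at least duplicate determinations.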

Compound	IC50 (Androgen receptor) [nM]	IC50 [1] [nM]	IC50 (Progesterone receptor) [nM]
CC1(C)OC(=O)Nc2ccc(-c3ccc(F)c(Cl)c3)cc21	207	2490	–
CC1(C)OC(=O)Nc2ccc(-c3csc(C#N)c3)cc21	280	1390	6.7
CC1(C)OC(=O)Nc2ccc(-c3cc(F)cc(C#N)c3)cc21	1290	2370	15.9
CC1(C)OC(=O)Nc2ccc(-c3coc(C#N)c3)cc21	129	> 10000	40.2
